Results taken from ChEMBL document CHEMBL3779830, “Diterpenoids from the Roots of Euphorbia fischeriana with Inhibitory Effects on Nitric Oxide Production” (J Nat Prod, 2016).

What was measured:
[1] = test system: RAW264.7; experiment: Inhibition of LPS-induced nitric oxide production in mouse RAW264.7 cells after 24 hrs by Griess assay; format: functional, cell-based; settings: RAW264.7, 24 h
Method in brief: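 RAW 264.7 cells seeded at 2 × 10^6 cells/mL and stimulated with 1 μg/mL LPS, with or without compounds, for 24 h at 37 °C. Cell-free supernatant was mixed 1:1 with Griess reagent (2% sulfanilamide in 5% phosphoric acid plus 0.2% N-(1-naphthyl)ethylenediamine). Nitrite was read at 550 nm against sodium nitrite standards. Aminoguanidine and indomethacin were positive controls. Means ± SD from triplicate experiments.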

[2] = test system: RAW264.7; experiment: Cytotoxicity against mouse RAW264.7 cells assessed as cell viability at nitric oxide IC50 level by MTT assay; format: cell-based
Method in brief: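 Viability was read by MTT colorimetric assay on the cells remaining after the NO assay. That assay seeded RAW 264.7 cells at 2 × 10^6 cells/mL and stimulated them with 1 μg/mL LPS, with or without compounds, for 24 h at 37 °C.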

Compound	IC50 [1]	Activity [2]
CC1=C2[C@@H](O)C3=C([C@@H](O)[C@H]2OC1=O)[C@]1(C)CCCC(C)(C)[C@H]1CC3	> 20 µM	Non-toxic
C=C[C@]1(C)CC[C@@]2(C)c3cc(O)c(O)c(C)c3CC[C@@H]2C1	7.4 µM	Non-toxic
CC1=C[C@]23C(=O)[C@@H](C=C(CO)[C@@H](O)[C@]2(O)[C@H]1O)[C@H]1[C@@H](C[C@H]3C)C1(C)C [INGENOL]	> 20 µM	Non-toxic
C=C[C@]1(C)CC[C@]2(C)[C@H](CC[C@H]3[C@@](C)(CO)C(=O)C=C[C@]32O)C1		Non-toxic
CC1=C2[C@@H](O)[C@@]3(O)CC[C@@H]4C(C)(C)CCC[C@@]4(C)[C@@H]3[C@@H](O)[C@H]2OC1=O	> 20 µM	Non-toxic
CC1=C2[C@H]3O[C@]34CC[C@@H]3C(C)(C)CCC[C@@]3(C)[C@@H]4[C@@H](O)[C@H]2OC1=O	12.6 µM	Non-toxic
C=C[C@]1(C)CC[C@@]2(C)C3=CC(=O)O[C@@H]3C(C)(C)C[C@H](O)[C@@H]2C1	> 20 µM	Non-toxic
CC1=C2C(=O)C3=C([C@@H](O)[C@H]2OC1=O)[C@]1(C)CCCC(C)(C)[C@H]1CC3	> 20 µM	Non-toxic
CC1=C2[C@@H](O)C3=CC[C@@H]4C(C)(C)CCC[C@@]4(C)[C@@H]3[C@@H](O)[C@H]2OC1=O	> 20 µM	Non-toxic
C[C@H]1C[C@]2(OC(=O)/C=C/c3ccccc3)C(=O)/C(CO)=C/[C@@H]3[C@H](CC[C@@]4(C)O[C@H]4[C@H]2[C@H]1O)C3(C)C	9.4 µM	Non-toxic
CC1=C2C=C3CC[C@@H]4C(C)(C)CCC[C@@]4(C)[C@@H]3[C@H](O)[C@H]2OC1=O	> 20 µM	Non-toxic
CC1=C2[C@H](OC1=O)[C@H](O)[C@H]1[C@]3(C)CCCC(C)(C)[C@H]3CC[C@@]1(O)[C@H]2O	5.6 µM	Non-toxic
COc1ccc2c(c1)c(CC(=O)O)c(C)n2C(=O)c1ccc(Cl)cc1 [INDOMETHACIN]	12.5 µM	
N=C(N)NN [PIMAGEDINE]	18.7 µM	
C=C1C[C@@]23CC[C@@H]4C(C)(C)C(=O)CC[C@@]4(C)[C@@H]2C[C@@H]1[C@@H](O)C3=O	> 20 µM	Non-toxic
CC1=C2C=C3[C@@H](O)C[C@@H]4C(C)(C)CCC[C@@]4(C)[C@@H]3[C@@H](O)[C@H]2OC1=O	> 20 µM	Non-toxic
